Measurements published in ChEMBL document CHEMBL3045116, “Synthesis and biological evaluation of 2-(5-substituted-1-((diethylamino)methyl)-2-oxoindolin-3-ylidene)-N-substituted-hydrazinecarbothioamides” (Med Chem Res, 2013).

Tests used:
Candida albicans = assay: Antifungal activity against Candida albicans assessed as growth inhibition at 50 ug/ml by cup-plate method (reference value: 8 to 10 mm); type: functional; settings: read-out: DIZ
Human alphaherpesvirus 2 = assay: Antiviral activity against Human herpesvirus 2 strain G infected human HEL cells assessed as reduction of virus-induced cytopathic effect after 3 days by colorimetric formazan-based MTS assay; type: functional, organism-based; settings: Human alphaherpesvirus 2, strain G, 72 h
Method in brief: (§1)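 Confluent cell monolayers were infected with 100 CCID50 of virus, and serial dilutions of compound were added at the time of infection.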

Proteus vulgaris = assay: Antibacterial activity against Proteus vulgaris assessed as growth inhibition at 50 ug/ml by cup-plate method (reference value: 8 to 10 mm); type: functional; settings: read-out: DIZ
[1] = test system: Mammalian orthoreovirus 1; assay: Antiviral activity against Mammalian orthoreovirus 1 infected African green monkey Vero cells assessed as reduction of virus-induced cytopathic effect after 3 days by colorimetric formazan-based MTS assay; type: functional, organism-based; settings: Mammalian orthoreovirus 1, Vero, 72 h
Method in brief: (§2)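 Cells grown to confluency in 96-well plates ([…], Vero for lines 9–10) were infected with 100 CCID50 of virus, and serial compound dilutions were added at infection. Plates were incubated at 37 °C for 3 days, until complete CPE appeared in untreated virus controls.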

Escherichia coli = assay: Antibacterial activity against Escherichia coli assessed as growth inhibition at 50 ug/ml by cup-plate method (reference value: 8 to 10 mm); type: functional; settings: read-out: DIZ
Influenza A virus = assay: Antiviral activity against Unidentified Influenza A virus (H1N1) infected MDCK cells assessed as reduction of virus-induced cytopathic effect after 3 days by colorimetric formazan-based MTS assay; type: functional, organism-based; settings: 72 h; method in brief: as §1
Influenza A virus H3N2 = assay: Antiviral activity against Influenza A virus H3N2 infected MDCK cells assessed as reduction of virus-induced cytopathic effect after 3 days by colorimetric formazan-based MTS assay; type: functional, organism-based; settings: 72 h; method in brief: as §1
Punta Toro virus = assay: Antiviral activity against Punta Toro virus infected in African green monkey Vero cells assessed as reduction of virus-induced cytopathic effect after 3 days by colorimetric formazan-based MTS assay; type: functional, organism-based; settings: 72 h; method in brief: as §1
Human alphaherpesvirus 1 [2] = assay: Antiviral activity against Human herpesvirus 1 strain KOS infected human HEL cells assessed as reduction of virus-induced cytopathic effect after 3 days by colorimetric formazan-based MTS assay; type: functional, organism-based; settings: Human alphaherpesvirus 1, KOS, 72 h; method in brief: as §1
Staphylococcus aureus = assay: Antibacterial activity against Staphylococcus aureus assessed as growth inhibition at 50 ug/ml by cup-plate method (reference value: 8 to 10 mm); type: functional; settings: read-out: DIZ
Vaccinia virus = assay: Antiviral activity against Vaccinia virus infected human HEL cells assessed as reduction of virus-induced cytopathic effect after 3 days by colorimetric formazan-based MTS assay; type: functional, organism-based; settings: Orthopoxvirus vaccinia, 72 h; method in brief: as §1
[3] = test system: Vesicular stomatitis virus; assay: Antiviral activity against Vesicular stomatitis virus infected human HeLa cells assessed as reduction of virus-induced cytopathic effect after 3 days by colorimetric formazan-based MTS assay; type: functional, organism-based; settings: 72 h; method in brief: as §1
Coxsackievirus B4 [4] = assay: Antiviral activity against Human coxsackievirus B4 infected human HeLa cells assessed as reduction of virus-induced cytopathic effect after 3 days by colorimetric formazan-based MTS assay; type: functional, organism-based; settings: Enterovirus B, 72 h; method in brief: as §1
[5] = Cytotoxicity against Chlorocebus aethiops (African green monkey) Vero cells assessed as change in cellular morphology; type: cell-based; settings: chlorocebus sabaeus
[6] = test system: Vesicular stomatitis virus; assay: Antiviral activity against Vesicular stomatitis virus infected human HEL cells assessed as reduction of virus-induced cytopathic effect after 3 days by colorimetric formazan-based MTS assay; type: functional, organism-based; settings: 72 h; method in brief: as §1
Coxsackievirus B4 [7] = assay: Antiviral activity against Human coxsackievirus B4 infected African green monkey Vero cells assessed as reduction of virus-induced cytopathic effect after 3 days by colorimetric formazan-based MTS assay; type: functional, organism-based; settings: Enterovirus B, 72 h; method in brief: as §1
[8] = test system: Respiratory syncytial virus; assay: Antiviral activity against Respiratory syncytial virus infected human HeLa cells assessed as reduction of virus-induced cytopathic effect after 3 days by colorimetric formazan-based MTS assay; type: functional, organism-based; settings: 72 h; method in brief: as §1
HeLa = assay: (§3) Cytotoxicity against Homo sapiens (human) HeLa cells assessed as change in cellular morphology; type: cell-based; settings: hela
Method in brief: (§4)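 Uninfected cells were exposed to compound in parallel with the antiviral cultures. The read-out is the minimum cytotoxic concentration that causes a microscopically detectable alteration of normal cell morphology.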

[9] = as §3; type: cell-based; settings: HeLa cells; method in brief: as §4
Bacillus subtilis = assay: Antibacterial activity against Bacillus subtilis assessed as growth inhibition at 50 ug/ml by cup-plate method (reference value: 8 to 10 mm); type: functional; settings: read-out: DIZ
[10] = test system: Feline infectious peritonitis virus; assay: Antiviral activity against Feline Infectious peritonitis virus infected cat CRFK cells assessed as reduction of virus-induced cytopathic effect after 3 days by colorimetric formazan-based MTS assay; type: functional, organism-based; settings: Alphacoronavirus 1, CRFK, 72 h; method in brief: as §1
L1210 = assay: Cytotoxicity against Mus musculus (mouse) L1210 cells assessed as growth inhibition after 48 hr by coulter counter analysis; type: functional, cell-based; settings: L1210, 48 h
Method in brief: (§5)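 Cells in growth medium were allowed to proliferate with variable compound amounts at 37 °C in a humidified CO2 atmosphere. Incubation ran 48 h for L1210, 72 h for CEM and 96 h for HeLa. Cells were then counted with a Coulter counter.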

Klebsiella pneumoniae = assay: Antibacterial activity against Klebsiella pneumoniae assessed as growth inhibition at 50 ug/ml by cup-plate method (reference value: 8 to 10 mm); type: functional; settings: read-out: DIZ
Aspergillus niger = assay: Antifungal activity against Aspergillus niger assessed as growth inhibition at 50 ug/ml by cup-plate method (reference value: 8 to 10 mm); type: functional; settings: read-out: DIZ
[11] = Cytotoxicity against Homo sapiens (human) HEL cells assessed as change in cellular morphology; type: cell-based
CCRF-CEM = assay: Cytotoxicity against Homo sapiens (human) CEM cells assessed as growth inhibition after 72 hr by coulter counter analysis; type: functional, cell-based; method in brief: as §5
Felid alphaherpesvirus 1 = assay: Antiviral activity against Felid herpesvirus 1 infected cat CRFK cells assessed as reduction of virus-induced cytopathic effect after 3 days by colorimetric formazan-based MTS assay; type: functional, organism-based; settings: Felid alphaherpesvirus 1, CRFK, 72 h; method in brief: as §2
[12] = Inhibition of beta lactamase assessed as time for decolorization of iodine (reference value: 79.5 secs)
Influenza B virus = assay: Antiviral activity against Influenza B virus infected in MDCK cells assessed as reduction of virus-induced cytopathic effect after 3 days by colorimetric formazan-based MTS assay; type: functional, organism-based; settings: 72 h; method in brief: as §1
Human alphaherpesvirus 1 [13] = assay: Antiviral activity against acyclovir-resistant thymidine kinase negative Human herpesvirus 1 strain KOS infected human HEL cells assessed as reduction of virus-induced cytopathic effect after 3 days by colorimetric formazan-based MTS assay; type: functional, organism-based; settings: Human alphaherpesvirus 1, KOS, 72 h; method in brief: as §1
[14] = Inhibition of beta lactamase assessed as increase in time taken for iodine decolorization relative to control; parameters: concentration or dose not given beside the values; settings: concentration not given here
Respirovirus muris = assay: Antiviral activity against Sendai virus infected African green monkey Vero cells assessed as reduction of virus-induced cytopathic effect after 3 days by colorimetric formazan-based MTS assay; type: functional, organism-based; settings: 72 h
Salmonella typhi = assay: Antibacterial activity against Salmonella enterica subsp. enterica serovar Typhi assessed as growth inhibition at 50 ug/ml by cup-plate method (reference value: 8 to 10 mm); type: functional; settings: read-out: DIZ
[15] = Cytotoxicity against Felis catus (cat) CRFK cells assessed as change in cellular morphology; type: cell-based; settings: crfk; method in brief: as §4
MDCK = assay: (§6) Cytotoxicity against MDCK cells assessed as change in cellular morphology; type: cell-based, Canis lupus familiaris; settings: dog, mdck; method in brief: as §4
[16] = as §6; type: cell-based, Canis lupus familiaris; settings: dog, MDCK cells; method in brief: as §4
Human respirovirus 3 = assay: Antiviral activity against Human parainfluenza virus 3 infected African green monkey Vero cells assessed as reduction of virus-induced cytopathic effect after 3 days by colorimetric formazan-based MTS assay; type: functional, organism-based; settings: Human respirovirus 3, Vero, 72 h; method in brief: as §2

SMILES | zone of inhibition at 50 µg/mL (Candida albicans) [mm] | EC50 (Human alphaherpesvirus 2) [µM] | zone of inhibition at 50 µg/mL (Proteus vulgaris) [mm] | EC50 [1] [µM] | zone of inhibition at 50 µg/mL (Escherichia coli) [mm] | EC50 (Influenza A virus) [µM] | EC50 (Influenza A virus H3N2) [µM] | EC50 (Punta Toro virus) [µM] | EC50 (Human alphaherpesvirus 1 [2]) [µM] | zone of inhibition at 50 µg/mL (Staphylococcus aureus) [mm] | EC50 (Vaccinia virus) [µM] | EC50 [3] [µM] | EC50 (Coxsackievirus B4 [4]) [µM] | MCC [5] [µM] | EC50 [6] [µM] | EC50 (Coxsackievirus B4 [7]) [µM] | EC50 [8] [µM] | CC50 (HeLa) [µM] | MCC [9] [µM] | zone of inhibition at 50 µg/mL (Bacillus subtilis) [mm] | further results
CCN(CC)CN1C(=O)/C(=N/NC(=S)Nc2ccc(C)cc2)c2ccccc21 | 11 | 12 | 11 | > 20 | 21 | > 0.16 | > 0.16 | > 20 | 14 | 21 | 11 | > 20 | > 20 | 100 | > 20 | > 20 | > 20 | 10.7 | ≥ 20 | 21 | EC50 [10]: > 0.8 µM; IC50 (L1210): 29 µM; zone of inhibition at 50 µg/mL (Klebsiella pneumoniae): 11 mm; zone of inhibition at 50 µg/mL (Aspergillus niger): 11 mm; MCC [11]: 100 µM; IC50 (CCRF-CEM): 12 µM; EC50 (Felid alphaherpesvirus 1): > 0.8 µM; TIME [12]: 0.0405 h; EC50 (Influenza B virus): > 0.16 µM; EC50 (Human alphaherpesvirus 1 [13]): ≥ 20 µM; inhibition [14]: 45.5%; EC50 (Respirovirus muris): > 20 µM; zone of inhibition at 50 µg/mL (Salmonella typhi): 21 mm; CC50 [15]: 3.8 µM; CC50 (MDCK): 0.2 µM; MCC [16]: 800 nM; EC50 (Human respirovirus 3): > 20 µM
CCN(CC)CN1C(=O)/C(=N/NC(N)=S)c2ccccc21 | 11 | > 100 | 11 | > 100 | 11 | > 20 | > 20 | > 100 | > 100 | 11 | > 100 | > 100 | > 100 | > 100 | > 100 | > 100 | > 100 | > 100 | > 100 | 11 | EC50 [10]: > 20 µM; IC50 (L1210): 121 µM; zone of inhibition at 50 µg/mL (Klebsiella pneumoniae): 11 mm; zone of inhibition at 50 µg/mL (Aspergillus niger): 11 mm; MCC [11]: > 100 µM; IC50 (CCRF-CEM): 164 µM; EC50 (Felid alphaherpesvirus 1): > 20 µM; TIME [12]: 0.0357 h; EC50 (Influenza B virus): > 20 µM; EC50 (Human alphaherpesvirus 1 [13]): > 100 µM; inhibition [14]: 38.2%; EC50 (Respirovirus muris): > 100 µM; zone of inhibition at 50 µg/mL (Salmonella typhi): 11 mm; CC50 [15]: 73.8 µM; CC50 (MDCK): 85.8 µM; MCC [16]: 100000 nM; EC50 (Human respirovirus 3): > 100 µM
CCN(CC)CN1C(=O)/C(=N/NC(=S)Nc2ccccc2)c2ccccc21 | 21 | 15 | 21 | > 20 | 11 | > 0.16 | > 0.16 | > 20 | 20 | 11 | 20 | > 20 | > 20 | 100 | > 100 | > 20 | > 20 | 10.8 | ≥ 20 | 11 | EC50 [10]: > 20 µM; IC50 (L1210): 13 µM; zone of inhibition at 50 µg/mL (Klebsiella pneumoniae): 11 mm; zone of inhibition at 50 µg/mL (Aspergillus niger): 21 mm; MCC [11]: > 100 µM; IC50 (CCRF-CEM): 11 µM; EC50 (Felid alphaherpesvirus 1): > 20 µM; TIME [12]: 0.0443 h; EC50 (Influenza B virus): > 0.16 µM; EC50 (Human alphaherpesvirus 1 [13]): > 100 µM; inhibition [14]: 50.2%; EC50 (Respirovirus muris): > 20 µM; zone of inhibition at 50 µg/mL (Salmonella typhi): 21 mm; CC50 [15]: 32.3 µM; CC50 (MDCK): 1.6 µM; MCC [16]: 800 nM; EC50 (Human respirovirus 3): > 20 µM
CCN(CC)CN1C(=O)/C(=N/NC(=S)Nc2ccc(OC)cc2)c2ccccc21 | 11 | > 20 | 21 | > 0.8 | 11 | > 0.8 | > 0.8 | > 0.8 | > 20 | 11 | > 20 | > 4 | > 4 | 4 | > 20 | > 0.8 | > 4 | > 100 | ≥ 4 | 11 | EC50 [10]: > 0.8 µM; IC50 (L1210): 2.4 µM; zone of inhibition at 50 µg/mL (Klebsiella pneumoniae): 11 mm; zone of inhibition at 50 µg/mL (Aspergillus niger): 11 mm; MCC [11]: 100 µM; IC50 (CCRF-CEM): 1.9 µM; EC50 (Felid alphaherpesvirus 1): > 0.8 µM; TIME [12]: 0.0343 h; EC50 (Influenza B virus): > 0.8 µM; EC50 (Human alphaherpesvirus 1 [13]): > 20 µM; inhibition [14]: 35.7%; EC50 (Respirovirus muris): > 0.8 µM; zone of inhibition at 50 µg/mL (Salmonella typhi): 21 mm; CC50 [15]: 3.5 µM; CC50 (MDCK): 9.2 µM; MCC [16]: 4000 nM; EC50 (Human respirovirus 3): > 0.8 µM
